Each structure is given as a SMILES string. pKi: −log10 of the molar value.

The text below walks through data of ChEMBL document CHEMBL1144302, “Triaryl bis-sulfones as a new class of cannabinoid CB2 receptor inhibitors: identification of a lead and initial SAR studies” (Bioorg Med Chem Lett, 2005).

A short description of assay [1]: Binding affinity for cannabinoid receptor 2 was determined by using [35S]GTP-gamma-S, as radioligand. The assay is classed as functional, Homo sapiens. In outline:
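Human CB2 co-expressed with Gαi3 and β1γ2 in Sf9 cell membranes (7–14 pmol/mg receptor). Triplicate serial dilutions were incubated with membranes, 0.3 nM [35S]GTPγS and GDP in 20 mM HEPES, 100 mM NaCl, 5 mM MgCl2, 0.2% (w/v) lipid-free BSA, pH 7.4, for 30 min at 30°C. Reactions were stopped by filtration, and filters were washed 10× at room temperature with 20 mM HEPES/10 mM sodium pyrophosphate. Bound label was counted by liquid scintillation.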
Background: GTPγS resists hydrolysis and so accumulates on activated G proteins.

Assay [2] deals with Cannabinoid receptor (Homo sapiens) (UniProt P34972+P21554). The experiment in a line: Selectivity of cannabinoid receptor 2 over cannabinoid receptor 1. The class given is protein assay.
For assay [3], the target named is Cannabinoid receptor 1 (Homo sapiens, UniProt P21554). As to the kind of experiment: Binding affinity for cannabinoid receptor 1.
For assay [4], the target named is Cannabinoid receptor 2 (Homo sapiens, UniProt P34972). As to the kind of experiment: Binding affinity for human cannabinoid receptor 2 was determined by using [3H]CP-55940 as radioligand.
Sequence of Cannabinoid receptor 2 (P34972 whole entry): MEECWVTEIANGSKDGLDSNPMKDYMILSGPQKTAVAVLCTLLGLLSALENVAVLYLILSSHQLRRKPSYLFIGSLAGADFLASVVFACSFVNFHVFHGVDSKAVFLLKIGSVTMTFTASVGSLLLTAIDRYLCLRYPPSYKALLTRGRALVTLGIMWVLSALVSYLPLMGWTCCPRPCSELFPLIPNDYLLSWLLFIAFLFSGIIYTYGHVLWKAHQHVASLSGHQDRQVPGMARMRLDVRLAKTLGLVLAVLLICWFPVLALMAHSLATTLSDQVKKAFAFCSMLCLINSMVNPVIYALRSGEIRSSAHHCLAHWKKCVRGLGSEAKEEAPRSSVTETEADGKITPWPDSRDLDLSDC

Sequence of Cannabinoid receptor 1 (P21554 whole entry): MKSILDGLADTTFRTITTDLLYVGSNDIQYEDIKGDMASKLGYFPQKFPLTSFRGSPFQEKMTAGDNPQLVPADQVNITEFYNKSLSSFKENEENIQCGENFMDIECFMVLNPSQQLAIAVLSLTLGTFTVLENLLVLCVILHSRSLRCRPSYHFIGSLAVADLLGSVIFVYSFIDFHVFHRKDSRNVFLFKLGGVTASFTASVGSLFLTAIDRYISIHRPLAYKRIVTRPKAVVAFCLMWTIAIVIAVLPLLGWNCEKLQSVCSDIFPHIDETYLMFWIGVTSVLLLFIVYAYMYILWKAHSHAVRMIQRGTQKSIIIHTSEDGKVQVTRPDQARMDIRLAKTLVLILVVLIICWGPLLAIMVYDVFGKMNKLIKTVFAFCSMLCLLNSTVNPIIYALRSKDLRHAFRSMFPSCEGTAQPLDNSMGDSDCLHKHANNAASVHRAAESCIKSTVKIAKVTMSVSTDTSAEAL
Sequence of Cannabinoid receptor (Homo sapiens) (P21554 whole entry, looked up): as the sequence (P21554 whole entry) above
Sequence of Cannabinoid receptor (Homo sapiens) (P34972 whole entry, looked up): as the sequence (P34972 whole entry) above

On to `COc1ccc(S(=O)(=O)c2cc(OC)ccc2S(=O)(=O)c2ccc([C@H](C)NS(=O)(=O)c3ccc(Cl)c(Cl)c3)cc2)cc1`, for which the negative-log Ki (pKi) in assay [1] is 5.61; in assay [3], 6.93. In assay [2], this molecule came in with a Selectivity of 0.05.
Turning to `COc1ccc(S(=O)(=O)c2ccc([C@H](C)NC(=O)C(F)(F)F)cc2)cc1`, the pKi in assay [1] was 7.51.
As for `CCCC(=O)N[C@@H](C)c1ccc(S(=O)(=O)c2ccc(OC)cc2S(=O)(=O)c2ccc(OC)cc2)cc1`, the figures for the pKi in assay [1] and in assay [3] were 8.21 and 5.93, respectively. The molecule also registered a Selectivity in assay [2] of 189.
The like results for `CCC(=O)N[C@@H](C)c1ccc(S(=O)(=O)c2ccc(OC)cc2S(=O)(=O)c2ccc(OC)cc2)cc1` were, in that order, 7.54, 5.45 and 122.
In assay [4], `COc1ccc(C(=O)c2c(C)n(CCN3CCOCC3)c3cc(I)ccc23)cc1` had a negative-log Ki (pKi) of 7.51.
Regarding `COc1ccc(S(=O)(=O)c2cc(OC)ccc2S(=O)(=O)c2ccc([C@H](C)NS(=O)(=O)c3ccccc3)cc2)cc1`, the pKi in assay [1] is 6.62; in assay [3] it was 6.07. Further, the Selectivity in assay [2] stood at 3.6.
On to `COc1ccc(S(=O)(=O)c2cc(OC)ccc2S(=O)(=O)c2ccc([C@H](C)NC(=O)c3ccc(C)cc3)cc2)cc1`, for which the values for the pKi in assay [1] and in assay [3] were 6.54 and 6.05, respectively. Moreover, the Selectivity in assay [2] stood at 3.
Turning to `COc1ccc(S(=O)(=O)c2cc(OC)ccc2S(=O)(=O)c2ccc([C@H](C)NC(C)=O)cc2)cc1`, the pKi in assay [1] was 8.11; in assay [3] it was 5.75. The molecule further had a Selectivity in assay [2] of 231.
Turning to `COc1ccc(S(=O)(=O)c2cc(OC)ccc2S(=O)(=O)c2ccc([C@H](C)NS(=O)(=O)c3ccc(C)cc3)cc2)cc1`, the negative logarithm of the Ki (pKi) in assay [1] was 6.31; in assay [3] it was 5.72. Besides, the Selectivity in assay [2] was determined as 3.9.
As to `COc1ccc(S(=O)(=O)c2cc(OC)ccc2S(=O)(=O)c2ccc([C@H](C)NC(=O)Nc3ccc(F)cc3)cc2)cc1`, the pKi in assay [1] is 5.94; in assay [3], 4.75. In assay [2], the Selectivity was 15.
The like results for `COc1ccc(S(=O)(=O)c2cc(OC)ccc2S(=O)(=O)c2ccc([C@H](C)NC(=O)C3CC3)cc2)cc1` were, in that order, 7.80, 4.97 and 676.
In the case of `CCCNC(=O)N[C@@H](C)c1ccc(S(=O)(=O)c2ccc(OC)cc2S(=O)(=O)c2ccc(OC)cc2)cc1`, the pKi in assay [1] was 6.31; in assay [3], 4.14. This molecule had a Selectivity in assay [2] of 145.
For the molecule `COc1ccc(S(=O)(=O)c2cc(OC)ccc2S(=O)(=O)c2ccc([C@H](C)NC(=O)C(F)(F)F)cc2)cc1`, the pKi in assay [1] was 9.52; in assay [3] it was 6.63. In assay [2], the Selectivity was found to be 783.
For `COc1ccc(S(=O)(=O)c2cc(OC)ccc2S(=O)(=O)c2ccc([C@H](C)NC(=O)Cc3ccccc3)cc2)cc1`, in that order: 6.39, 6.32 and 1.2.
The like results for `CCCCS(=O)(=O)N[C@@H](C)c1ccc(S(=O)(=O)c2ccc(OC)cc2S(=O)(=O)c2ccc(OC)cc2)cc1` were, in that order, 7.39, 5.95 and 27.
On to `COc1ccc(S(=O)(=O)c2cc(OC)ccc2S(=O)(=O)c2ccc([C@H](C)NS(C)(=O)=O)cc2)cc1`, for which the pKi in assay [1] was 9.40; in assay [3] it was 6.04. The molecule further returned a Selectivity in assay [2] of 2260.
As to `COc1ccc(S(=O)(=O)c2cc(OC)ccc2S(=O)(=O)c2ccc([C@H](C)NC(=O)C(C)(C)C)cc2)cc1`, the values for the negative-log Ki (pKi) in assay [1] and in assay [3] were 7.41 and 5.64, respectively. The Selectivity in assay [2] is 60.
`CCS(=O)(=O)N[C@@H](C)c1ccc(S(=O)(=O)c2ccc(OC)cc2S(=O)(=O)c2ccc(OC)cc2)cc1`: the values for the negative-log Ki (pKi) in assay [1] and in assay [3] were 9.00 and 5.71, respectively. The molecule further had a Selectivity in assay [2] of 1510.
The like results for `COc1ccc(S(=O)(=O)c2cc(OC)ccc2S(=O)(=O)c2ccc([C@H](C)NC(=O)Nc3ccc(C)cc3)cc2)cc1` were, in that order, 6.10, 4.00 and 125.
With `COc1ccc(S(=O)(=O)c2cc(OC)ccc2S(=O)(=O)c2ccc([C@H](C)NS(=O)(=O)Cc3ccccc3)cc2)cc1`, the negative-log Ki (pKi) in assay [1] was 6.80; in assay [3], 7.10. Further, the Selectivity in assay [2] is 0.5.
For `COc1ccc(C(=O)N[C@@H](C)c2ccc(S(=O)(=O)c3ccc(OC)cc3S(=O)(=O)c3ccc(OC)cc3)cc2)cc1`, in that order: 5.90, 5.93 and 0.9.
In the case of `COc1ccc(S(=O)(=O)c2cc(OC)ccc2S(=O)(=O)c2ccc([C@H](C)NC(=O)c3ccc(Cl)c(Cl)c3)cc2)cc1`, the pKi in assay [1] was 6.78; in assay [3], 7.08. For the same molecule, the Selectivity in assay [2] was determined as 0.5.

The term pKi denotes the Ki on a negative log10 scale, so that one unit is a factor of ten. A lower pKi goes with a large Ki.
